Calls of active or inactive are those of the source. No cut-off for these calls is given here.
Tests used:
Histone deacetylase 1 [1] = target: T1, Histone deacetylase 1 (Homo sapiens, UniProt Q13547); assay: Inhibition of HDAC1 in human MDA-MB-231 cells assessed as inhibition of H4 deacetylation at 50 uM after 24 hrs by Western blot analysis; type: cell-based
Outline: (§1)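 MDA-MB-231 cells grown to 90% confluence in DMEM/10% FBS and treated with probes (50 µM final) or DMSO for 24 h at 37 °C, 5% CO2. Cells lysed in RIPA buffer with protease/phosphatase inhibitors, 25 µg total protein run on SDS-PAGE. Western blot with anti-acetyl histone H4, GAPDH as loading control; three independent experiments.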

[2] = target: Histone deacetylase 3 (Homo sapiens) (UniProt O15379); assay: Inhibition of human recombinant HDAC3 using Boc-L-Lys (Ac)-AMC as substrate at 10 uM by spectrofluorometric analysis; conditions: TDE = time-dependent effect
Histone deacetylase 2 [3] = target: T2, Histone deacetylase 2 (Homo sapiens, UniProt Q92769); assay: Inhibition of human recombinant HDAC2 using Boc-L-Lys (Ac)-AMC as substrate preincubated with compound for 5 mins measured after 35 mins by spectrofluorometric analysis
Histone deacetylase 1 [4] = target: T1, Histone deacetylase 1; assay: Inhibition of human recombinant HDAC1 using Boc-L-Lys (Ac)-AMC as substrate preincubated with compound for 5 mins measured after 35 mins by spectrofluorometric analysis
Histone deacetylase 1 [5] = target: T1, Histone deacetylase 1; assay: Inhibition of human recombinant HDAC1 using Boc-L-Lys (Ac)-AMC as substrate preincubated with compound for 3 hrs measured after 35 mins by spectrofluorometric analysis
[6] = target: T3, Histone deacetylase 8 (Homo sapiens) (UniProt Q9BY41); assay: Inhibition of human recombinant HDAC8 using BML-KI-178 as substrate at 10 uM by spectrofluorometric analysis; conditions: TDE = time-dependent effect
T3 sequence (whole entry): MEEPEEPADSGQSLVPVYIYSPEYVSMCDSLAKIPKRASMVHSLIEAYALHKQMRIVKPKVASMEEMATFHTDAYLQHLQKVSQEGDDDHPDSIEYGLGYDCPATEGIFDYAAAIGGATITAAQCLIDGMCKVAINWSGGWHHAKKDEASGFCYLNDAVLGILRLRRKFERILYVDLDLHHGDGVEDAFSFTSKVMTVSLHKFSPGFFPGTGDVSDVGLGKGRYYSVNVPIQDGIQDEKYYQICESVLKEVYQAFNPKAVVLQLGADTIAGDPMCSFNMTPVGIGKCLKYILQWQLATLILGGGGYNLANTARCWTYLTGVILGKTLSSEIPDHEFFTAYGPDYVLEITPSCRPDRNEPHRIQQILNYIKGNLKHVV

Histone deacetylase 2 [7] = target: T2, Histone deacetylase 2; assay: Inhibition of human recombinant HDAC2 using Boc-L-Lys (Ac)-AMC as substrate preincubated with compound for 3 hrs measured after 35 mins by spectrofluorometric analysis
Histone deacetylase 2 [8] = target: T2, Histone deacetylase 2; assay: Inhibition of HDAC2 in human MDA-MB-231 cells assessed as inhibition of H4 deacetylation at 50 uM after 24 hrs by Western blot analysis; type: cell-based; outline: as §1
Histone deacetylase 2 [9] = target: T2, Histone deacetylase 2; assay: Inhibition of human recombinant HDAC2 using Boc-L-Lys (Ac)-AMC as substrate preincubated with compound for 24 hrs measured after 35 mins by spectrofluorometric analysis
Histone deacetylase 2 [10] = target: T2, Histone deacetylase 2; assay: Binding affinity to His-tagged human HDAC2 assessed as decrease in biotinylation of HDAC2 at 25 uM preincubated for 24 hrs measured after 1 hr by Western blot analysis in presence of five-fold molar excess of Trichostatin A

T1 sequence (Q13547 whole entry): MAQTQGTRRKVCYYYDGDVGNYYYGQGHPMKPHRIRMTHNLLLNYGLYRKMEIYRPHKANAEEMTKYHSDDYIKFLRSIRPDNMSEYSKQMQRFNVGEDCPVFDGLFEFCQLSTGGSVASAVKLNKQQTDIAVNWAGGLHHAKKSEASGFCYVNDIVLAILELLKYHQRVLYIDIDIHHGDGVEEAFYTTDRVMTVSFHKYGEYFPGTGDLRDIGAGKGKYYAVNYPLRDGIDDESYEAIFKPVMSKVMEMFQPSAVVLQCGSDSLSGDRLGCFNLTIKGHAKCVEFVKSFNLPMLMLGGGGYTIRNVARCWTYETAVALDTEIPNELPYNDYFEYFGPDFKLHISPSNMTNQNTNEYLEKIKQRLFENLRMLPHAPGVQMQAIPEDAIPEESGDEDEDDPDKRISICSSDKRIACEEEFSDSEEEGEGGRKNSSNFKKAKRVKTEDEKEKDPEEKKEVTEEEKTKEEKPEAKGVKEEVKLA
T2 sequence (Q92769 whole entry): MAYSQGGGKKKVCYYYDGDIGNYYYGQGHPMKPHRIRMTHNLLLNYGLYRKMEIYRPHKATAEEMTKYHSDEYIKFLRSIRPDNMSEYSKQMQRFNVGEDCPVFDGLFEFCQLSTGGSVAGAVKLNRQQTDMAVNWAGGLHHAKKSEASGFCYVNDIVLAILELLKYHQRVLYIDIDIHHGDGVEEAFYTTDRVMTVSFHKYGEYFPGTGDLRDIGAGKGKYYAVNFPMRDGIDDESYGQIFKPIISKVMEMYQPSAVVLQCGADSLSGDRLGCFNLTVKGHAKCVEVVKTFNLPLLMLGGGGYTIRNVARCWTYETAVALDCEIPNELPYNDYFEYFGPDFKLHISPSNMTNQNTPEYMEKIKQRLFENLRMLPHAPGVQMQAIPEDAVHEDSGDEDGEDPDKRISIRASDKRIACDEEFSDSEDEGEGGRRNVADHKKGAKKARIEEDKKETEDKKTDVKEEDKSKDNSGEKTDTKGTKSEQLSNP
Chain of Histone deacetylase 3 (Homo sapiens) (O15379 whole entry): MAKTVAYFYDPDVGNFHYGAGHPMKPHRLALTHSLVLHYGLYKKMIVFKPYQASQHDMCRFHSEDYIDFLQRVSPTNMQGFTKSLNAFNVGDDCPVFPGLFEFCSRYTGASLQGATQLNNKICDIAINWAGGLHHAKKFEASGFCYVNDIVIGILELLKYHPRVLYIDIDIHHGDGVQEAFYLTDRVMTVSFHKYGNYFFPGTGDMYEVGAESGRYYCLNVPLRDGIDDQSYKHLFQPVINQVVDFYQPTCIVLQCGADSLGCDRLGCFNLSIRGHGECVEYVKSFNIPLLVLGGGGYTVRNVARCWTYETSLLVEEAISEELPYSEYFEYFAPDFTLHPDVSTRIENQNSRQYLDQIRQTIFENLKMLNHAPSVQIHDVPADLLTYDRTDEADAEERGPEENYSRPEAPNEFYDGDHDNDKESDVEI

SMILES	inhibition (Histone deacetylase 1 [1])	inhibition [2]	IC50 (Histone deacetylase 2 [3]) [µM]	IC50 (Histone deacetylase 1 [4]) [µM]	IC50 (Histone deacetylase 1 [5]) [µM]	inhibition [6]	IC50 (Histone deacetylase 2 [7]) [µM]	inhibition (Histone deacetylase 2 [8])	Activity (Histone deacetylase 2 [10])	IC50 (Histone deacetylase 2 [9]) [µM]
[N-]=[N+]=Nc1ccc(C(=O)Nc2cc(-c3cccs3)ccc2N)cc1	Active	tde				tde		Active		
[N-]=[N+]=NCc1cc(N=[N+]=[N-])cc(C(=O)Nc2cc(-c3cccs3)ccc2N)c1	Active	tde		5.6	1.4	tde		Active	Active	
[N-]=[N+]=NCCC(=O)Nc1ccc(C(=O)Nc2cc(N=[N+]=[N-])ccc2N)cc1		tde				tde			Active	
Nc1ccc(-c2ccccc2)cc1NC(=O)c1ccccc1		tde	1.2	0.41	0.052	tde	0.35			0.14
[N-]=[N+]=NCCOc1ccc(C(=O)Nc2cc(-c3cccs3)ccc2N)cc1N=[N+]=[N-]	Active	tde	17	18	3.8	tde	6.6	Active	Active	

Further lines, with some results ahead:

inhibition (Histone deacetylase 1 [1])	inhibition [2]	IC50 (Histone deacetylase 2 [3]) [µM]	IC50 (Histone deacetylase 1 [4]) [µM]	IC50 (Histone deacetylase 1 [5]) [µM]	inhibition [6]	IC50 (Histone deacetylase 2 [7]) [µM]	inhibition (Histone deacetylase 2 [8])	Activity (Histone deacetylase 2 [10])	SMILES	IC50 (Histone deacetylase 2 [9]) [µM]
Active	tde	3.8	3.8	0.78	tde	1	Active		[N-]=[N+]=Nc1cccc(COC(=O)NCc2ccc(C(=O)Nc3cc(-c4ccccc4)ccc3N)cc2)c1	0.32
Active	tde	34	23	2.7	tde	6.5	Active	Active	[N-]=[N+]=NCCOc1ccc(C(=O)Nc2cc(-c3ccccc3)ccc2N)cc1N=[N+]=[N-]	
Active	tde				tde		Active		[N-]=[N+]=Nc1ccc(C(=O)Nc2cc(-c3ccccc3)ccc2N)cc1	
Active	tde				tde		Active	Active	[N-]=[N+]=NCc1cc(COC(=O)NCc2ccc(C(=O)Nc3cc(-c4ccccc4)ccc3N)cc2)cc(N=[N+]=[N-])c1	
	tde				tde				Nc1ccc(-c2ccccc2)cc1NC(=O)c1ccc(CNC(=O)OCc2ccccc2)cc1	
Active	tde				tde		Active	Active	[N-]=[N+]=NCc1cc(N=[N+]=[N-])cc(C(=O)Nc2cc(-c3ccccc3)ccc2N)c1	
Active	tde				tde		Active	Active	[N-]=[N+]=NCc1cc(COC(=O)NCc2ccc(C(=O)Nc3cc(-c4cccs4)ccc3N)cc2)cc(N=[N+]=[N-])c1	
